Laboratory results reported in ChEMBL document CHEMBL1821716, “Pyrazolopyridine inhibitors of B-RafV600E. Part 2: structure-activity relationships” (Bioorg Med Chem Lett, 2011).

Columns and labels:
[1] = biological target: Receptor-type tyrosine-protein kinase FLT3 (Homo sapiens) (UniProt P36888); assay: Inhibition of FLT3 at 1 uM
In short: (§1)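 Kinase selectivity panel reported as percent inhibition of each kinase at a single test-compound concentration. Values are means of at least two experiments.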

[2] = biological target: Tyrosine-protein kinase Lck (Homo sapiens) (UniProt P06239); assay: Inhibition of LCK at 1 uM; in short: as §1
[3] = biological target: T1, Aurora kinase A (Homo sapiens) (UniProt O14965); assay: Inhibition of aurora A at 1 uM; in short: as §1
T1 sequence (whole entry): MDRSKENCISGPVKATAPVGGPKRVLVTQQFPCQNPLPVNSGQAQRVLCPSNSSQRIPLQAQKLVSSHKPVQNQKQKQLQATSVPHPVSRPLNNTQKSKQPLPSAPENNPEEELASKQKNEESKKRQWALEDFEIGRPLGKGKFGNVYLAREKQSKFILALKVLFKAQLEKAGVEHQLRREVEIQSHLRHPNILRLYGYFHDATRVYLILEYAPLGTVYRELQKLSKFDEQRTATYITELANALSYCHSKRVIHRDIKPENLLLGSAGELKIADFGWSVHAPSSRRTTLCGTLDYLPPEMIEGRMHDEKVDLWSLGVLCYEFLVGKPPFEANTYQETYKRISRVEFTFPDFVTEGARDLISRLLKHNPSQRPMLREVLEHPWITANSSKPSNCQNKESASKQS

[4] = biological target: Tyrosine-protein kinase Srms (Homo sapiens) (UniProt Q9H3Y6); assay: Inhibition of SRMS at 1 uM; in short: as §1
[5] = biological target: Serine/threonine-protein kinase B-raf (Homo sapiens, UniProt P15056, V600E); assay: Inhibition of full length B-Raf V600E mutant
[6] = biological target: Protein-tyrosine kinase 6 (Homo sapiens) (UniProt Q13882); assay: Inhibition of PTK6 at 1 uM; in short: as §1
[7] = biological target: Tyrosine-protein kinase Fgr (Homo sapiens) (UniProt P09769); assay: Inhibition of FGR at 1 uM; in short: as §1
[8] = Inhibition of basal ERK phosphorylation in human MALME-3M cells; type: cell-based
[9] = biological target: Proto-oncogene tyrosine-protein kinase Src (Homo sapiens) (UniProt P12931); assay: Inhibition of SRC at 1 uM; in short: as §1
Chain of Proto-oncogene tyrosine-protein kinase Src (Homo sapiens) (P12931 2-536 limits assumed): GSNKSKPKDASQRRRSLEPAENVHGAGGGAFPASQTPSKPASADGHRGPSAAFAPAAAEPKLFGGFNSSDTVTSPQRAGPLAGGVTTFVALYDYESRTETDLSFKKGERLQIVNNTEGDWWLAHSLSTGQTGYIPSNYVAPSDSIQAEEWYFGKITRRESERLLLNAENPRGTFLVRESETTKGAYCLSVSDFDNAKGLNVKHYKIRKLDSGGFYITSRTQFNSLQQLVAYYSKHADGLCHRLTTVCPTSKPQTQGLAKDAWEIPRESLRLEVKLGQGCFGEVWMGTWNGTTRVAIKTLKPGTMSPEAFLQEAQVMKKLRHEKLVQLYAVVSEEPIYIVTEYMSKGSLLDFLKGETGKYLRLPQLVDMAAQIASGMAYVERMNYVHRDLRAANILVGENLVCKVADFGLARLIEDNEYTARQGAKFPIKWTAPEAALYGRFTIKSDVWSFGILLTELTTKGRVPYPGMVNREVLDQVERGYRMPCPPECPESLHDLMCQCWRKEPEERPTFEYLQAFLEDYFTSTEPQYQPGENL

Chain of Tyrosine-protein kinase Lck (Homo sapiens) (P06239 2-509 limits assumed): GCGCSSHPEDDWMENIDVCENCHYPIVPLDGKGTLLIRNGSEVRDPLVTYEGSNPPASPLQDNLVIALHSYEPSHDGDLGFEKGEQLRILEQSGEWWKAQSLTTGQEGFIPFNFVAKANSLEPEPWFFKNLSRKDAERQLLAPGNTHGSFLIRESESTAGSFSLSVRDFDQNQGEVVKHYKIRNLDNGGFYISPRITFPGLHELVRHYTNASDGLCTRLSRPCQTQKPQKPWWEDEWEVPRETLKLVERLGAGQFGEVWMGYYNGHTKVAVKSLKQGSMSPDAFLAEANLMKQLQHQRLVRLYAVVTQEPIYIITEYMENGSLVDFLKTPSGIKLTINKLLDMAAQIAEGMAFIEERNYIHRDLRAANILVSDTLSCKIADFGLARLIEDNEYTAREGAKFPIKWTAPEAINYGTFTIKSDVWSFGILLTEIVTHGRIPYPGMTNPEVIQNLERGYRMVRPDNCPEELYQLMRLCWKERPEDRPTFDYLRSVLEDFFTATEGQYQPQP
Chain of Receptor-type tyrosine-protein kinase FLT3 (Homo sapiens) (P36888 whole entry): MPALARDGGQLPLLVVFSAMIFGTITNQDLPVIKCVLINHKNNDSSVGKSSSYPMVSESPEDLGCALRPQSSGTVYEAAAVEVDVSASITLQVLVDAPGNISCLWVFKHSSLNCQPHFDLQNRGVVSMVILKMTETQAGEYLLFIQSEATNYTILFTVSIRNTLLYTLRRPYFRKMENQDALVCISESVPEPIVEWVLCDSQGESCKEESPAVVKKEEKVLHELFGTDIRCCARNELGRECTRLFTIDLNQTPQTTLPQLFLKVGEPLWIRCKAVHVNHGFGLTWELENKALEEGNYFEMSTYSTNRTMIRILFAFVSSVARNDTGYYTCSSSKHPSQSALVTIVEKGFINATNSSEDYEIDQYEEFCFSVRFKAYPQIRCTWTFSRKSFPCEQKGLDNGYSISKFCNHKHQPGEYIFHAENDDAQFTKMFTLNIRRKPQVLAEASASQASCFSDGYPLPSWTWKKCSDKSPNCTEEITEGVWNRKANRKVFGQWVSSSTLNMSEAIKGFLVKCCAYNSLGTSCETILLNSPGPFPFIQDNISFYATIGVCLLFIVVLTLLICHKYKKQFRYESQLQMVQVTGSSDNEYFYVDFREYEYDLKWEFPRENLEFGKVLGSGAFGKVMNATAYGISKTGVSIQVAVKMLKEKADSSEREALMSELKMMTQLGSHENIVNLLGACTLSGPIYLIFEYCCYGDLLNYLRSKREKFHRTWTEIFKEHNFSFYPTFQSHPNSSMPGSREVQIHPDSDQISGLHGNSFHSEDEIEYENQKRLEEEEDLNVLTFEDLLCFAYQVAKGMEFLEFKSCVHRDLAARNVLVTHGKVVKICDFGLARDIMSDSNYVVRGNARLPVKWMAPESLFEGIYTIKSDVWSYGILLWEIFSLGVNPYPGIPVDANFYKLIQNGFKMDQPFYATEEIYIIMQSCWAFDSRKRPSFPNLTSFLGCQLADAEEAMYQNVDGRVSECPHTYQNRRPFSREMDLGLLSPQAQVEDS
Chain of Protein-tyrosine kinase 6 (Homo sapiens) (Q13882 whole entry, looked up): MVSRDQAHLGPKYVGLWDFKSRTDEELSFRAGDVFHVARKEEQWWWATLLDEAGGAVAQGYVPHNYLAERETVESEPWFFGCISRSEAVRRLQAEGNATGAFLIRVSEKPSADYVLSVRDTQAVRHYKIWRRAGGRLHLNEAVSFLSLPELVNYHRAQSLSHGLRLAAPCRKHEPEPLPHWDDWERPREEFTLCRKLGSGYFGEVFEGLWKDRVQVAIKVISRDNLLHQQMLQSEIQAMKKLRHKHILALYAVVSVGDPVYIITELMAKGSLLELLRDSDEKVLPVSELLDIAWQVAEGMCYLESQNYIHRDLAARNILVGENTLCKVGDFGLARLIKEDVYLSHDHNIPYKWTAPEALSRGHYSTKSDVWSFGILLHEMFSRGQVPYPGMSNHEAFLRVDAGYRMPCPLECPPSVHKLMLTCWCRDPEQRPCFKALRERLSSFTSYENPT
Chain of Tyrosine-protein kinase Srms (Homo sapiens) (Q9H3Y6 whole entry): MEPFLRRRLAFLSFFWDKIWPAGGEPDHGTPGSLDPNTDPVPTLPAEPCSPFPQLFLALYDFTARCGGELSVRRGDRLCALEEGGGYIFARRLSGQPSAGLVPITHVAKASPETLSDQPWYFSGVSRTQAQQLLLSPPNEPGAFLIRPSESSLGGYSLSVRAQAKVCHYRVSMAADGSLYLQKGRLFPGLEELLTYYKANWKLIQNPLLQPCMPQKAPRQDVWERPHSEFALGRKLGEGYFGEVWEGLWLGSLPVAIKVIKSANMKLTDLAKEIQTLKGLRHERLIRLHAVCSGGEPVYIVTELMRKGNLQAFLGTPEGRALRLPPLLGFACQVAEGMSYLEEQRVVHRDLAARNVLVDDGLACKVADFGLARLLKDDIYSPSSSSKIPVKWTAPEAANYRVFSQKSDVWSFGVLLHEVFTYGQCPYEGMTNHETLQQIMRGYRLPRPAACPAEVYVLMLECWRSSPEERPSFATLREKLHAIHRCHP
Chain of Serine/threonine-protein kinase B-raf (P15056 2-766 V600E limits assumed): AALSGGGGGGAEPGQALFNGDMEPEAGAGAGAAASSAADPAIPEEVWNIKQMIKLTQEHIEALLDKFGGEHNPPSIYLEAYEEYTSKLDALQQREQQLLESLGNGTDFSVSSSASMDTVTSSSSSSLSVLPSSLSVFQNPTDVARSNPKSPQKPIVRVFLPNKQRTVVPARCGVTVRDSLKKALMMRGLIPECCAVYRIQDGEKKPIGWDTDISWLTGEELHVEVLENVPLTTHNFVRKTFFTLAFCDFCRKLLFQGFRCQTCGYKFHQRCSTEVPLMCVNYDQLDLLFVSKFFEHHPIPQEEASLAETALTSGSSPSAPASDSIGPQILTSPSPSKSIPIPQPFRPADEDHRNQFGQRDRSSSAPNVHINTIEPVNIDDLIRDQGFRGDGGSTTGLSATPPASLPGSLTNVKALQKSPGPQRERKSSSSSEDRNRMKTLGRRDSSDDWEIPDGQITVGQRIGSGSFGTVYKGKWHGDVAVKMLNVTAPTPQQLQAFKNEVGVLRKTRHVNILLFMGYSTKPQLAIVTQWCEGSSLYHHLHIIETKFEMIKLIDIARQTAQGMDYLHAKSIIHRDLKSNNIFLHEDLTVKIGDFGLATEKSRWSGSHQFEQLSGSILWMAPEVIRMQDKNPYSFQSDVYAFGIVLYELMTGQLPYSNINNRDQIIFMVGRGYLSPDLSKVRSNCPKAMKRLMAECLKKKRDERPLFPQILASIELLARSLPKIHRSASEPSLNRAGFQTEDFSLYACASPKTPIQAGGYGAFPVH
Chain of Tyrosine-protein kinase Fgr (Homo sapiens) (P09769 2-529 limits assumed): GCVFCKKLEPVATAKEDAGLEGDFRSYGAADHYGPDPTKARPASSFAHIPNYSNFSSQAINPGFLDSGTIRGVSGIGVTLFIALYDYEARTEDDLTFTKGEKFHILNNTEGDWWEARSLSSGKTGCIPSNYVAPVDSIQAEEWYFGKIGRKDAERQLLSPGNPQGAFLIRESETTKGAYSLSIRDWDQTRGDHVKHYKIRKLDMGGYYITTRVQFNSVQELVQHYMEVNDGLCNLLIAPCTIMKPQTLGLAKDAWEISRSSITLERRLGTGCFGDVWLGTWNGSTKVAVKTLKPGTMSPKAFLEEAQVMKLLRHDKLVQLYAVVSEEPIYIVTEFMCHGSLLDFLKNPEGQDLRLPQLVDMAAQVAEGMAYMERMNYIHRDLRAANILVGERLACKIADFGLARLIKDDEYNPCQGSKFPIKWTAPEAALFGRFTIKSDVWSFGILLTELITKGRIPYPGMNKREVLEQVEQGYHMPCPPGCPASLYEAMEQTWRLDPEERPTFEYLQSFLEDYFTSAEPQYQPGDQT

inhibition [1]: 77% | inhibition [2]: 96% | inhibition [3]: 52% | inhibition [4]: 98% | IC50 [5]: 0.7 nM | inhibition [6]: 101% | inhibition [7]: 98% | IC50 [8]: 12 nM | inhibition [9]: 77%
Structure (SMILES): COc1n[nH]c2ncc(NC(=O)c3c(F)ccc(NS(=O)(=O)c4cccc(F)c4)c3F)cc12
